The target of one data set is T1, rM4 receptor (Rattus norvegicus, UniProt P08485).
T1 sequence (P08485 1-478): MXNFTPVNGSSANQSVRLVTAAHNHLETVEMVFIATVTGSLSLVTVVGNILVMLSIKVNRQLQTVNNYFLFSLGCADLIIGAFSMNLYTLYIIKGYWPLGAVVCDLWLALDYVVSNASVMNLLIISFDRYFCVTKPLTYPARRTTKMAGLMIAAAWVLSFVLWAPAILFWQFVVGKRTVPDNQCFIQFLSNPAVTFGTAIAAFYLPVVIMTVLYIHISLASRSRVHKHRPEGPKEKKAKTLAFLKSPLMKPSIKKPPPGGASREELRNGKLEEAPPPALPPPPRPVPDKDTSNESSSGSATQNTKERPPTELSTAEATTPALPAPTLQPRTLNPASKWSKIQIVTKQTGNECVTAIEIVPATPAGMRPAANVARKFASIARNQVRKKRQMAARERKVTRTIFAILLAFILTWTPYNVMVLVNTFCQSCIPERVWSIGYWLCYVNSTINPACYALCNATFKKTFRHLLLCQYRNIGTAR
The data set is described as follows: [3H]NMS equilibrium radioligand binding, membranes from rM4-expressing CHO cells.

For the next data set, the target named is T2, M1 mAChR (Rattus norvegicus, UniProt P08482).
T2 sequence (P08482 1-460): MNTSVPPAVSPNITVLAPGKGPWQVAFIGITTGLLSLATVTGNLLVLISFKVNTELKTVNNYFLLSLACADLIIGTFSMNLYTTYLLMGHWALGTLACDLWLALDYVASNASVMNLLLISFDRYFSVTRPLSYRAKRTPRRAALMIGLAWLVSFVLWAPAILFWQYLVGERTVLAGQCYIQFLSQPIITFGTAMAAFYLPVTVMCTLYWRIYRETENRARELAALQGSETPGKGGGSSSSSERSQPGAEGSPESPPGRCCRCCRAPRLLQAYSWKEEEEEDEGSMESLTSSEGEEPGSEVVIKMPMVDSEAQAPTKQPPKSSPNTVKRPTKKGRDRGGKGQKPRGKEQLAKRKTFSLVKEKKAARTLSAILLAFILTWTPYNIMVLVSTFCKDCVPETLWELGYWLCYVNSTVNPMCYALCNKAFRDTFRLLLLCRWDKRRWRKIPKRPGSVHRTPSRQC
The data set is described as follows: Calcium mobilization selectivity assay, CHO K1 cells expressing M1. To be noted: 30 µM compound. Type of data set: cell-based. The method, boiled down: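 CHO K1 cells stably expressing rat M1 or human M3 or M5, coupled through endogenous Gq. Seeded 50,000 cells/well and held overnight in antibiotic-free medium at 37°C/5% CO2. Loaded with 2 µM Fluo-4 AM for 45 min at 37°C in HBSS/20 mM HEPES/2.5 mM probenecid, pH 7.4. […] Three independent experiments.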

The subject of a further data set is panel of 16 GPCRs. Kind of data set: Millipore GPCR Profiler functional panel. Type of data set: cell-based. The method, boiled down:
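Outsourced functional screening paradigm covering 16 GPCRs, chosen as family A subtypes among the closest relatives of mAChRs. Test compound was assessed for agonist, antagonist and allosteric potentiator activity by its effect on full concentration-response curves of each receptor's agonist.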

Another data set addresses T3, M1 (Homo sapiens, UniProt P11229).
T3 sequence (P11229 1-460): T2 sequence (P08482 1-460) with V5A, S254T, S309P, K320R, G337A, V413I
The data set is described as follows: Millipore GPCR Profiler functional screen, M1. The following applies: full agonist CRC. Type of data set: cell-based.

A short description of a further data set: log P. Type of data set: physicochemical.
Data set [1] is described as follows: Brain and plasma exposure pharmacokinetic profiling. Type of data set: in vivo, rat. The following applies: male rats, 56.6 mg/kg i.p.; mean ± S.E.M., n = 3. The method, boiled down:
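Male Sprague-Dawley rats (225–250 g), fasted overnight. Test compound dissolved at 56.6 mg/ml in 10% Tween 80/water, pH ~7.0 (1 N NaOH), sonicated, and given at 56.6 mg/kg i.p. Brain and trunk plasma taken at 0.5, 1, 2 and 4 h, three rats per time point. Brain homogenized in acetonitrile/methanol and plasma precipitated with acidified acetonitrile, both with internal standard. Analyzed by positive-ESI LC-MS-MS, linear 50 ng/ml–100 µg/ml. AUC0-∞ by trapezoidal method.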

Data set [2] has as its system amphetamine-induced hyperlocomotion in rats. Kind of data set: Amphetamine-induced hyperlocomotion. Type of data set: in vivo, rat. The following applies: 56.6 mg/kg i.p., 30-min pretreatment; 1 mg/kg s.c. amphetamine; 60 min.
Data set [3] has as its target T4, human M4 muscarinic receptor (Homo sapiens, UniProt P08173).
T4 sequence (P08173 1-479): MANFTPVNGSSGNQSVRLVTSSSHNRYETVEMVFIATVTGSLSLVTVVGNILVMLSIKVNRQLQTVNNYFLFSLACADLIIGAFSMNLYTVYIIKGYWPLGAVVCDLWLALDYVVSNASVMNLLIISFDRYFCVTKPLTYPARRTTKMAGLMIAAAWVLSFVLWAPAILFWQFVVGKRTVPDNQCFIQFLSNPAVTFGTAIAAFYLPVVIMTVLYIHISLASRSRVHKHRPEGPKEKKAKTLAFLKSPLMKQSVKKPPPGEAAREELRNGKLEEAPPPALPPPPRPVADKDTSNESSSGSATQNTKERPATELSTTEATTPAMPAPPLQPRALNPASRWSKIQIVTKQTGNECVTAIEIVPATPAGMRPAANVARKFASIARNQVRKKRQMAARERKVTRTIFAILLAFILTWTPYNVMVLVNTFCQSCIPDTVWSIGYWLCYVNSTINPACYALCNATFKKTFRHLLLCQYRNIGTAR

Molecules are shown by their SMILES. Changes are numbered by the printed parent chain.

The term log P denotes a log measure of how a compound divides between an organic and an aqueous phase.

Turning to `Cc1cc(C)c2c(N)c(C(=O)NCc3ccc4c(c3)OCO4)sc2n1` [VU0152099, 3-amino-N-(benzo[d][1,3]dioxol-5-ylmethyl)-4,6-dimethylthieno[2,3-b]pyridine carboxamide], the “displacement of [3H]NMS” value on rM4 receptor (0.1 nM [3H]NMS, concentrations up to 30 µM) is “neither M4 PAM displaced”. At rM4 receptor (10 µM compound), the “leftward shift in the potency of ACh to displace [3H]NMS” value was 25 fold. In addition, on M1 mAChR, the “shift in the ACh CRC at M1” value is “No shift in the ACh CRC was observed”. Besides, the “agonist activity, compound alone” value with panel of 16 GPCRs (data not shown) was “no agonist activity at any receptor studied”. In the data set with panel of 16 GPCRs (full agonist CRCs), the “allosteric potentiator activity at the other GPCR subtypes” value is “had no allosteric potentiator activity at any of the other GPCR subtypes tested”. On M1, the “potentiator activity at M1” value is listed as “had no potentiator activity at M1”. In addition, the “log P” value in the data set “log P” turned out to be 3.65. In data set [1], the “AUC brain / AUC plasma” value was 0.39 ± 0.01, the “Mean AUC (0-∞) brain” value turned out to be 4751.80 ± 666.17 ng·h/g, the “Mean AUC(0-∞) plasma” value amounted to 11928.00 ± 1472.36 ng·h/mL and the t1/2 brain turned out to be 1.25 ± 0.023 h. The t1/2 plasma in data set [1] was determined as 1.66 ± 0.39 h. For the same molecule, the “effect on amphetamine-induced hyperlocomotion” value in data set [2] is “produced robust decreases in amphetamine-induced hyperlocomotion”. Also, the “leftward shift in the ACh CRC” value in data set [3] (10 µM compound) was “≈ 30 fold”. Besides, the “maximal response to ACh” value in data set [3] (in presence of compound) is “approximately 130%”.
